# Screens from PubChem.
# Hits are enriched below; roughly 1.7% of the tested compounds scored in any of these assays.
# SR-BI uptake up: activators of SR-BI mediated HDL lipid uptake | activation, % at 12.5 µM | AID 504775 | 0.096% of 320,000 active | CHO ldlA[mSR-BI] cells, DiI-HDL uptake fluorescence, 3 h; 100 = double the neutral-control signal;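 active = mean replicate activation of at least 60% and every replicate at or above 60%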;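 also: 0% = median plate neutral-control signal and 100% = twice that signal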
#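 System: CHO ldlA[mSR-BI] cells / Medium: HEPES-buffered (25 mM, pH 7.4) F12 plus 0.5% BSA / Probe or stimulus: labelled HDL, 10 µg/mL / Doses: single compound concentration, delivered by pin transfer / Schedule: 3 h, 37 °C / Measured by: DiI fluorescence, bottom read / Measure: cell-associated DiI fluorescence as measure of HDL uptake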
# V-ATPase pH: yeast V-ATPase proton transport regulation by pHLuorin; response, % at 10 µM; S. cerevisiae, pHLuorin cytosolic pH fluorescence; AID 504577; 0.37% of 350,000 active; in the data active = response mostly above about 7.3%, no sharp cut-off; inactive = mostly below about 5.4%; also: actives read high
# SR-BI DiI inh: blocks mouse SR-BI lipid uptake from DiI-HDL; AID 488896; ldlA[mSR-BI] CHO cells, DiI-HDL uptake fluorescence, 3 h; Q61009; inhibition, % at 12.5 µM; 0.96% of 320,000 active;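 active = mean replicate inhibition of at least 70% and a set share of replicates each scoring 70 or more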;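 also: 0% = median of neutral control wells and 100% = median of positive control wells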
# Target sequence (Q61009 whole entry, looked up): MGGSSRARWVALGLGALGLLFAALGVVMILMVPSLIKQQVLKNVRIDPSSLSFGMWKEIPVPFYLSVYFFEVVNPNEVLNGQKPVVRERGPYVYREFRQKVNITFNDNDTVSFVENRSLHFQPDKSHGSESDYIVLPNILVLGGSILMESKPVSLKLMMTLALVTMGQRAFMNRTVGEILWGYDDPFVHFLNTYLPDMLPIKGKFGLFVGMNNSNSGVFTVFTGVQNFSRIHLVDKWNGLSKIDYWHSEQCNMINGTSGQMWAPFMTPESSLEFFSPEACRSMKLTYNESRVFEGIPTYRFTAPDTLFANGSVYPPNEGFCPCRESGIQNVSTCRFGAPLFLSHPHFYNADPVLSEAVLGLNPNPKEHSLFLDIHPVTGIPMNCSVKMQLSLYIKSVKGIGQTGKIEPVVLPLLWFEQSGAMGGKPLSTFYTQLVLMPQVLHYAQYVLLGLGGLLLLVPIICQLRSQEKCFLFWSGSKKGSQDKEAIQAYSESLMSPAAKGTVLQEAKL
# Vif inh: HIV Vif inhibition; HEK293T cells, Vif self-association by quenched fluorescence, imaging, 24 h; inhibition, % at 7.49 µM; 0.35% of 340,000 active; AID 602346; in the data active = inhibition above about 50%, passing the limit was not always enough
# NTR1 agonist: NTR1 (human) agonism; NTR1-U2OS beta-arrestin-GFP spot imaging, agonist mode; 0.17% of 330,000 active; activation, % at 20 µM; P30989;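 active = activation at or above 40% of the spot to cytoplasm intensity ratio, with at least 20 cells analyzed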;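 also: 0% = DMSO without peptide and 100% = 100 nM NTR1 peptide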
# CaV13 ICDI inh: Primary screen for inhibitors of IQ motif and Ca2+-dependent inactivation inhibitor domain binding in CACNA1D, Förster resonance energy transfer in living cells, …; HEK cells, CFP/YFP FRET ICDI-IQ, plate reader, 10 min; percent FRET-ratio fall versus neutral wells; inhibition, % at 12.3 µM; 0.098% of 340,000 active; AID 743397;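 active = mean replicate inhibition of at least 30% and at least 1% of replicates passing that level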;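 also: 0% = median of the neutral control wells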
# Active calls of the source: *; i = inactive; u = inconclusive; x = not tested or not shown; ! = repeats disagree.
SMILES,SR-BI uptake up,V-ATPase pH,SR-BI DiI inh,Vif inh,NTR1 agonist,CaV13 ICDI inh
CC(=O)Nc1nc(-c2ccc3c(c2)CCN3C(=O)C2CC2)c(C)s1,-95,-1,95*,7,0,-5
Cc1ccc(-n2c(SCC(=O)Nc3ccc4c(c3)OCO4)nnc2-c2cccs2)cc1,-60,-3,60,76*,0,-5
COc1cc(NC(=O)c2ccccc2)c(OC)cc1NC(=O)CN1C(=O)NC2(CCCCC2C)C1=O (stereo not given),-30,2,30,-4,-1,-3
Cc1ccc(-c2cc(C(=O)N/N=C/c3c(C)nn(-c4ccccc4)c3C)[nH]n2)cc1,-78,2,78*,u,x,1
COc1cc(C(=O)N=c2sc3c(C)ccc(OC)c3n2C)cc(OC)c1OC,-78,-2,78*,-2,19,-5
Cc1ccc(C(=O)NNC(=O)c2ccc(-n3cncn3)c([N+](=O)[O-])c2)cc1,10,-1,-10,3,0,-6
COc1ccc(NC(=O)NNC(=O)c2cc3ccccc3cc2O)cc1,x,-4,96*,-1,1,-5
COc1cc(C(=O)Nc2ccc(Nc3ccccc3)cc2)cc(OC)c1OC,-79,0,79*,-12,2,u
Cc1ccc(C(=O)Nc2ccc(N3CCCC3)cc2)c(C)c1,-84,-2,84*,-3,4,-5
Cc1cc(C(=O)Nc2c(F)c(F)c(F)c(F)c2F)n(-c2ccccc2)n1,5,1,-5,73*,4,-6
CCN(CC)c1ccc(NC(=O)/C=C/c2cc(Br)ccc2OC)cc1,-80,-1,80*,-6,0,x
O=C(N/N=C/c1ccc[nH]1)c1sc2ccccc2c1Cl,-75,1,75*,-9,1,-5
O=C(NS(=O)(=O)Nc1ccccc1)C1=C(N2CCCC2)COC1=O,27,-4,-27,-3,1,-6
CCOc1ccc(C(=O)NCC(=O)OCC(=O)Nc2ccc(C)c(S(=O)(=O)N(C)C)c2)cc1,13,2,-13,-8,1,2
CC(C)n1ncc2c(C(=O)Nc3cccc(C#N)c3)cc(C3CC3)nc21,-75,5,75*,-6,15,-4
CCOc1ccc2c(c1)-c1c(ssc1=S)C(C)(C)N2C,-89,-3,89*,-1,0,x
Oc1ccc(-c2nc3ccccc3nc2-c2ccccc2)cc1,-31,4,31,-14,3,-2
Nc1ccc(C(=O)N/N=C\c2cc(N=Nc3cccc4ccccc34)ccc2O)cc1,-122,1,122*,u,-1,-5
COc1ccc(N2C(=O)c3n[nH]c(C(C)C)c3C2c2ccc(C)cc2)cc1 (stereo not given),x,x,x,x,x,-9
CCCCOCC1CN(CCCC)S(=O)(=O)c2c(cccc2Sc2ccc(OC)c(OC)c2)O1 (stereo not given),x,x,x,x,x,-8
O=C(OCc1nnc(-c2ccc(Cl)cc2)o1)c1ccc(O)cc1,12,0,-12,14,2,-6
N#Cc1ccc(-c2cccnc2)nc1SCC(=O)c1ccccc1,-29,7,29,173*,6,-16
COc1cc2c(c(OC)c1OC)-c1ccc(OC)c(=O)cc1C(NC(C)=O)CC2 (stereo not given),-23,6,23,-6,4,-4
CCCCOc1ccc(C(=O)NCC(=O)N(C)CC(=O)Nc2ccc(N3CCOCC3)cc2)cc1,-82,0,82*,-3,0,-1
CCCCN(CCCC)CCNC(=O)c1cn(CC)c2ccc(S(=O)(=O)N3CCc4ccccc4C3)cc2c1=O,1,3,-1,-6,13,-4
SMILES,SR-BI uptake up,V-ATPase pH,SR-BI DiI inh,Vif inh,NTR1 agonist,CaV13 ICDI inh
COC(=O)c1ccc(SC2CCCCC2)c([N+](=O)[O-])c1,-21,-1,21,125*,7,-8
O=C1/C(=C\c2cccc(O)c2O)SC(=S)N1Cc1ccccc1,-133,4,133*,-5,9,-5
O=C(Nc1ccccc1)C1=C[C@@H](C2CCCCC2)C[C@@H](OCCCCO)O1,-4,-3,4,69*,-1,-4
Cn1cc(C(=O)c2ccc(Cl)cc2Cl)cc1C(=O)N/N=C(\N)COc1cccc(C(F)(F)F)c1,-81,2,81*,-7,1,-5
CCCn1c2ccc(/C(C)=N\O)cc2c2cc(/C(C)=N/O)ccc21,-101,-3,101*,7,17,-2
COc1ccc(C(=O)Nc2nc3cc(OC)c(OC)cc3c(=O)[nH]2)cc1,-86,1,86*,0,2,-5
Cc1c(C(=O)Nc2ccncc2)sc2nc(-c3ccc(F)cc3)cn12,-77,0,77*,0,3,-4
O=C(N/N=C/c1cc([N+](=O)[O-])ccc1Cl)c1cc(-c2ccccc2)nc2ccccc12,x,4,x,-23,2,6
CCC(C(=O)NC(C)(C)C)N(Cc1ccccc1Cl)C(=O)c1snc(C(N)=O)c1N (stereo not given),-6,-2,6,25,1,-3
COc1ccc(C2C3=C(Nc4ncnn42)c2ccccc2CCC3)cc1 (stereo not given),12,x,-12,11,-1,-5
CC1CCN(CCCNC(=O)c2ccc3c(Cl)c4c(nc3c2)CCCC4)CC1,x,2,x,10,7,-5
O=C(NCc1ccc(F)cc1F)Nc1cnccc1C(F)(F)F,10,-2,-10,-11,-1,-21
COc1cc(C(=O)Nc2ccc3c(c2)CCCN3C(=O)c2ccco2)c([N+](=O)[O-])cc1OC,-76,-3,76*,-9,1,-6
Cc1sc2ncnc(Nc3ccc(N4CCOCC4)cc3)c2c1-c1ccccc1,-76,0,76*,x,8,-4
N#Cc1ccc(-c2ccccc2)nc1SCC(=O)c1cccc(Cl)c1,-26,-1,26,i,-3,-7
Cc1ccc2nc(SCC(=O)NCc3cccs3)[nH]c2c1,-14,1,14,-5,-1,-20
O=c1[nH]c(=S)[nH]c2c1C(c1ccc(Br)cc1)c1c([nH]c(=S)[nH]c1=O)O2,u,147*,-360,4,x,-19
COc1ccc(C(=O)NC2c3ccccc3-c3ccccc32)cc1,44,x,-44,-3,0,-22
O=C(Nc1ccc(F)c(Cl)c1)c1csc([C@@H]2C[C@H](O)[C@@H](CO)O2)n1,x,x,x,-4,x,-6
COC(=O)C(C(=O)OC)C(c1ccccc1)C(C(=O)c1ccccc1)[N+](=O)[O-] (stereo not given),40,0,-40,53*,2,-4
COCCNS(=O)(=O)c1cc(OC)ccc1OC,10,0,-10,-20,-1,-7
COc1ccc(C)cc1S(=O)(=O)NCCN1CCOCC1,-74,2,74*,10,-2,-4
COC(=O)[C@]12C[C@H](CC(=O)NCCCCc3ccccc3)C(=O)N(CCC3=CCCCC3)C1=C[C@H](C(C)(C)C)O[C@@H]2C,x,x,x,x,x,-10
COC(=O)C1=C(C)N(C)C(=NCc2cccc(C(F)(F)F)c2)NC1c1ccccc1 (stereo not given),x,x,x,x,x,-5
